Assay results as given in ChEMBL document CHEMBL5724801, “EUbOPEN Chemogenomics Library - Multiplex” (2024).
Several values for one entry are separate records, joined by “and”; a condition that tells them apart may be missing. Equal values may be shown once.

Key:
Fibroblast = experiment: Multiplex assay against human fibroblast; format: toxicity, cell-based
Procedure, shortened: (§1)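 Live cells carried four stains from seeding: Hoechst33342, BioTracker Green Microtubule Cytoskeleton Dye, MitoTracker Red and Annexin V Alexa Fluor 680. They were imaged on a CQ1 microscope at 37°C and 5% CO2 after compound addition. Using CellPathfinder machine-learning gating, cells were split into Hoechst high-intensity objects or normal cells, normal cells into healthy, pyknosed or fragmented nuclei, and pyknosed cells into mitotic or apoptotic; tubulin, mitochondrial-mass and membrane-permeability phenotypes are per cents of healthy-nucleus cells.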

HEK-293T = experiment: Multiplex assay against HEK293T; format: toxicity, cell-based; details: human; procedure, shortened: as §1
[1] = 12 h, 1 µM, compound concentration 1 uM
[2] = 12 h, 10 µM, compound concentration 10 uM
[3] = 24 h, 1 µM, compound concentration 1 uM
[4] = 24 h, 10 µM, compound concentration 10 uM
[5] = 48 h, 1 µM, compound concentration 1 uM
[6] = 48 h, 10 µM, compound concentration 10 uM

Compound: NC1=NC(=O)/C(=C2\CCNC(=O)c3[nH]c4ccccc4c32)N1
- Population Apoptotic (%) (Fibroblast; [1]): 5.88% and 11.11%
- Population Healthy Nuclei (%) (Fibroblast; [1]): 60.61% and 85.31%
- Population Hoechst High Intensity Objects (%) (Fibroblast; [1]): 0%
- Population Membrane Permeable-Phenotype (%) (Fibroblast; [1]): 2% and 1.91%
- Population Mitochondria Different-Phenotype (%) (Fibroblast; [1]): 8% and 7.66%
- Population Mitotic Cells (%) (Fibroblast; [1]): 94.12% and 88.89%
- Population Normal (%) (Fibroblast; [1]): 100%
- Population Pyknosed Nuclei (%) (Fibroblast; [1]): 20.61% and 11.02%
- Population Tubulin-Different-Phenotype (%) (Fibroblast; [1]): 10% and 11.48%
- Total Cell Count (Fibroblast; [1]): 165 and 245
- Population Fragmented Nuclei (%) (Fibroblast; [2]): 8.29% and 5.11%
- Population Healthy Nuclei (%) (Fibroblast; [2]): 63.9% and 72.73%
- Population Hoechst High Intensity Objects (%) (Fibroblast; [2]): 0%
- Population Membrane Permeable-Phenotype (%) (Fibroblast; [2]): 3.82% and 2.34%
- Population Mitochondria Different-Phenotype (%) (Fibroblast; [2]): 7.63% and 9.38%
- Population Mitotic Cells (%) (Fibroblast; [2]): 92.98% and 76.92%
- Population Normal (%) (Fibroblast; [2]): 100%
- Population Pyknosed Nuclei (%) (Fibroblast; [2]): 27.8% and 22.16%
- Population Tubulin-Different-Phenotype (%) (Fibroblast; [2]): 9.92% and 14.06%
- Total Cell Count (Fibroblast; [2]): 205 and 176
- Population Apoptotic (%) (Fibroblast; [3]): 10% and 14.71%
- Population Fragmented Nuclei (%) (Fibroblast; [3]): 10% and 5.2%
- Population Healthy Nuclei (%) (Fibroblast; [3]): 73.33% and 81.2%
- Population Hoechst High Intensity Objects (%) (Fibroblast; [3]): 0%
- Population Membrane Permeable-Phenotype (%) (Fibroblast; [3]): 6.06% and 1.48%
- Population Mitochondria Different-Phenotype (%) (Fibroblast; [3]): 3.79% and 8.37%
- Population Mitotic Cells (%) (Fibroblast; [3]): 90% and 85.29%
- Population Normal (%) (Fibroblast; [3]): 100%
- Population Pyknosed Nuclei (%) (Fibroblast; [3]): 16.67% and 13.6%
- Population Tubulin-Different-Phenotype (%) (Fibroblast; [3]): 12.12% and 11.33%
- Total Cell Count (Fibroblast; [3]): 180 and 250
- Population Apoptotic (%) (Fibroblast; [4]): 4.92% and 12.82%
- Population Fragmented Nuclei (%) (Fibroblast; [4]): 6.84% and 5.46%
- Population Healthy Nuclei (%) (Fibroblast; [4]): 67.09% and 73.22%
- Population Hoechst High Intensity Objects (%) (Fibroblast; [4]): 0%
- Population Membrane Permeable-Phenotype (%) (Fibroblast; [4]): 5.1% and 0%
- Population Mitochondria Different-Phenotype (%) (Fibroblast; [4]): 3.82% and 5.97%
- Population Mitotic Cells (%) (Fibroblast; [4]): 95.08% and 87.18%
- Population Normal (%) (Fibroblast; [4]): 100%
- Population Pyknosed Nuclei (%) (Fibroblast; [4]): 26.07% and 21.31%
- Population Tubulin-Different-Phenotype (%) (Fibroblast; [4]): 12.1% and 15.67%
- Total Cell Count (Fibroblast; [4]): 234 and 183
- Population Fragmented Nuclei (%) (Fibroblast; [5]): 13% and 5%
- Population Healthy Nuclei (%) (Fibroblast; [5]): 83% and 91.25%
- Population Hoechst High Intensity Objects (%) (Fibroblast; [5]): 0%
- Population Membrane Permeable-Phenotype (%) (Fibroblast; [5]): 1.2% and 2.74%
- Population Mitotic Cells (%) (Fibroblast; [5]): 87.5% and 55.56%
- Population Normal (%) (Fibroblast; [5]): 100%
- Population Pyknosed Nuclei (%) (Fibroblast; [5]): 4% and 3.75%
- Population Tubulin-Different-Phenotype (%) (Fibroblast; [5]): 6.02% and 11.42%
- Total Cell Count (Fibroblast; [5]): 200 and 240
- Population Apoptotic (%) (Fibroblast; [6]): 19.05% and 14.29%
- Population Fragmented Nuclei (%) (Fibroblast; [6]): 4.95% and 6.88%
- Population Healthy Nuclei (%) (Fibroblast; [6]): 87.63% and 85.71%
- Population Hoechst High Intensity Objects (%) (Fibroblast; [6]): 0%
- Population Membrane Permeable-Phenotype (%) (Fibroblast; [6]): 0.4% and 4.32%
- Population Mitochondria Different-Phenotype (%) (Fibroblast; [6]): 11.69% and 2.47%
- Population Mitotic Cells (%) (Fibroblast; [6]): 80.95% and 85.71%
- Population Normal (%) (Fibroblast; [6]): 100%
- Population Pyknosed Nuclei (%) (Fibroblast; [6]): 7.42% and 7.41%
- Population Tubulin-Different-Phenotype (%) (Fibroblast; [6]): 6.45% and 14.2%
- Total Cell Count (Fibroblast; [6]): 283 and 189
- Population Apoptotic (%) (HEK-293T; [1]): 13.33% and 11.21%
- Population Fragmented Nuclei (%) (HEK-293T; [1]): 2.11% and 2.19%
- Population Hoechst High Intensity Objects (%) (HEK-293T; [1]): 0.52% and 0%
- Population Membrane Permeable-Phenotype (%) (HEK-293T; [1]): 0.85% and 3.7%
- Population Mitotic Cells (%) (HEK-293T; [1]): 86.67% and 88.79%
- Population Normal (%) (HEK-293T; [1]): 99.48% and 100%
- Population Pyknosed Nuclei (%) (HEK-293T; [1]): 35.62% and 78.1%
- Total Cell Count (HEK-293T; [1]): 381 and 137
- Population Apoptotic (%) (HEK-293T; [2]): 8.93% and 12.5%
- Population Fragmented Nuclei (%) (HEK-293T; [2]): 2.8% and 2.1%
- Population Hoechst High Intensity Objects (%) (HEK-293T; [2]): 0%
- Population Membrane Permeable-Phenotype (%) (HEK-293T; [2]): 1% and 0%
- Population Mitochondria Different-Phenotype (%) (HEK-293T; [2]): 33.83% and 15%
- Population Mitotic Cells (%) (HEK-293T; [2]): 91.07% and 87.5%
- Population Normal (%) (HEK-293T; [2]): 100%
- Population Pyknosed Nuclei (%) (HEK-293T; [2]): 34.78% and 83.92%
- Total Cell Count (HEK-293T; [2]): 322 and 143
- Population Apoptotic (%) (HEK-293T; [3]): 12% and 13.98%
- Population Fragmented Nuclei (%) (HEK-293T; [3]): 1.99% and 1.92%
- Population Healthy Nuclei (%) (HEK-293T; [3]): 77.28% and 38.46%
- Population Hoechst High Intensity Objects (%) (HEK-293T; [3]): 0%
- Population Membrane Permeable-Phenotype (%) (HEK-293T; [3]): 0.86% and 3.33%
- Population Mitochondria Different-Phenotype (%) (HEK-293T; [3]): 12.45% and 11.67%
- Population Mitotic Cells (%) (HEK-293T; [3]): 88% and 86.02%
- Population Normal (%) (HEK-293T; [3]): 100%
- Population Pyknosed Nuclei (%) (HEK-293T; [3]): 20.73% and 59.62%
- Population Tubulin-Different-Phenotype (%) (HEK-293T; [3]): 11.37% and 1.67%
- Population Apoptotic (%) (HEK-293T; [4]): 14.91% and 16%
- Population Fragmented Nuclei (%) (HEK-293T; [4]): 1.32% and 5.13%
